# Experimental data as given in PubChem BioAssay AID624467 (The Scripps Research Institute Molecular Screening Center, 2012).
# Several values for one entry are separate records, joined by “and”; a condition that tells them apart may be missing. Equal values may be shown once. The whole screen tested about 360,000 compounds, of which about 3,600 (1%) were called active. The sample holds actives, similar compounds and a random draw of the others, so the mix is not that of the screen. Values without a mark were called inactive.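 Rule for the calls: active = activation above the mean activation of all test compounds in the run plus 3 SD (cut at about 38% in these data); inactive = the rest.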
# Biological target: Trace amine-associated receptor 1 (Homo sapiens) (UniProt Q96RJ0)
# Assay: activators of TAAR1 calcium mobilization – Fluo-8 calcium fluorescence, CHO RD-HGA16 cells, primary screen (AID 624467)
# Conditions: CHO RD-HGA16 TAAR1, Fluo-8 calcium fluorescence; at 3 µM; active compounds read high; vehicle wells 0%, saturating PEA agonist 100%
# Outline: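 Test system: RD-HGA16 (CHO) cells co-expressing Gα16 and hTAAR1 / Benchmarks: DMSO vehicle as 0%, PEA at EC100 as 100% / Repeats: no replicates (n 1) / Measure: % activation from peak over basal fluorescence ratio, DMSO-to-PEA scaled / Timing: 17-24 h plating, Fluo-8 75 min 37 °C, 30 min RT / Technique: kinetic Fluo-8 calcium fluorescence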
# Chain of Trace amine-associated receptor 1 (Homo sapiens) (Q96RJ0 whole entry, looked up): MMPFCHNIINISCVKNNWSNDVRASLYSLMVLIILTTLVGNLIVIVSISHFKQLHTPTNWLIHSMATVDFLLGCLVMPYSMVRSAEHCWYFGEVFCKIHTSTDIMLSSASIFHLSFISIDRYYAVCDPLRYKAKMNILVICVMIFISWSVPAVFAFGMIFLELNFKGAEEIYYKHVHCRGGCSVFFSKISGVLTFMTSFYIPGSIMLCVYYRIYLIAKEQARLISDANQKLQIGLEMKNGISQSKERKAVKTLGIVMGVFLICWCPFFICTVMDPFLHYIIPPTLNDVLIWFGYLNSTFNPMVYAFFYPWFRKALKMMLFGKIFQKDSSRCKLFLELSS
row,Structure (SMILES),activation
1,c1ccc(Nc2nc(N3CCOCC3)c3ccccc3n2)cc1,98.4% (active)
2,O=C(CSc1nc(-c2ccco2)cc(C(F)(F)F)n1)NCc1cccs1,75.6% (active)
3,O=C(Cc1ccc(Cl)cc1)NC(=S)Nc1ccccc1O,138% (active)
4,CCN(CC)P(=O)(Nc1ccc(SC(F)F)cc1)c1ccc(N(C)C)cc1NC(=O)c1ccco1 (stereo not given),1.83%
5,O=C(COC(=O)Cc1c[nH]c2ccccc12)NCCc1ccccc1,8.93%
6,O=S1(=O)c2c(cccc2N2CCCC2)O[C@H](COCc2ccccc2)CN1C1CC1,0.87%
7,C=CCN=C1NC(c2ccccc2)C(C(=O)OC)=C(C)N1Cc1ccc(C(F)(F)F)cc1 (stereo not given),26.7%
8,COc1ccc(NC(=O)C(=O)NCC(c2ccco2)N2CCc3ccccc3C2)cc1 (stereo not given),62.3% (active)
9,O=C(Nc1c(Cl)c(C2CC2)nn1-c1ccccc1)C(Cl)(Cl)Cl,1.51%
10,COc1ccc2c(c1)CCc1c(C(=O)N3CCc4ccccc4C3)noc1-2,13.8%
11,O=[N+]([O-])c1cc(S(=O)(=O)NCCc2ccccn2)ccc1Cl,68.6% (active)
12,O=C(COC(=O)CCc1c[nH]c2ccccc12)Nc1cccc(Cl)c1,3.56%
13,COc1cccc(CNC(=O)c2nnn(CC(=O)Nc3cc(C)ccc3C)c2N)c1,2.69%
14,Cc1ccc(-c2nnc(SCC(=O)N/N=C/c3cccs3)n2-c2ccc(C)cc2)cc1,2.56%
15,NC(c1csc(NC(=O)Nc2ccccc2Oc2ccccc2)n1)c1ccccc1Cl (stereo not given),13.7%
16,O=C(c1noc2c1CCCC2)N1CCc2ccccc2C1,54.6% (active)
17,CN(C)S(=O)(=O)N1CCC(Oc2cccc(C(=O)NCCCC3CCCC3)c2)CC1,11.3%
18,CC(NC(=O)CC1SC(N)=NC1=O)c1ccccc1 (stereo not given),4.22%
19,COc1ccc(NS(=O)(=O)c2ccc(NC(=S)NC(=O)CC(C)C)cc2)cc1,42.2% (active)
20,COc1ccc2nc3n(c(=O)c2c1)-c1ccc(Cl)cc1C(=O)NC3Cc1ccccc1 (stereo not given),4.87%
21,CN(CCO)C(=O)c1nc[nH]c1C(=O)N(C)Cc1ccccc1,0.95%
22,NS(=O)(=O)c1ccc(NC(=S)N2CCCC2)cc1,0.52%
23,O=C1NC[C@H](CCCCN2CCN(CCc3ccccc3)C(=O)C2=O)N(CC2CCCCC2)C1=O,1.95%

row,Structure (SMILES),activation
1,COC(=O)[C@]1(Cc2ccccc2)NC=C(C(=O)c2ccccc2)[C@@H]1c1cccc(OC)c1,0.41%
2,COc1cc(OC)cc(C(=O)N[C@H](C(=O)OCC(=O)NC(C)c2ccccc2)C(C)C)c1 (stereo not given in full),78.4% (active)
3,Cc1cccc(CCNS(=O)(=O)c2ccc3c(c2)NC(=O)CO3)c1,5.47%
4,Nc1ccn([C@@H]2O[C@H](C(=O)N[C@H]3CCCCNC3=O)[C@@H](O)[C@H]2O)c(=O)n1,-0.44%
5,COC(=O)c1ccc(CN2C(=O)[C@]3(OCCC=C[C@H]3C)c3c(Br)cccc32)cc1,2.59%
6,COc1ccccc1N1CC(C(=O)Nc2ccc(S(=O)(=O)N3CCOCC3)cc2)CC1=O (stereo not given),1.9%
7,c1ccc(-c2csc(N3CCc4ccccc4C3)n2)cc1,73% (active)
8,Cc1sc(NC(=O)C2C3CCC(O3)C2C(=O)O)c(C(=O)OC(C)C)c1-c1ccc(Cl)cc1 (stereo not given),38.3% (active)
9,COc1ccc(CNC(=O)COC(=O)C(CCSC)N2C(=O)c3ccccc3C2=O)cc1 (stereo not given),9.85%
10,COc1ccc(CNCCCn2cnc3c(OCc4ccccc4)ncnc32)cc1,2.67%
11,c1ccc2c(NC3C4CC5CC(C4)CC3C5)nc(N3CCOCC3)nc2c1 (stereo not given),28.9%
12,CCOc1ccc(Br)cc1S(=O)(=O)N1CCC(C(=O)O)CC1,-0.19%
13,CC1CCN(C(=O)c2ncn3c2C(=O)N[C@@H](C)C3)CC1,0.53%
14,Cc1cccc(N2CCN(C(=O)c3cnn4c(C(F)F)cc(-c5ccccc5)nc34)CC2)c1C,-0.23%
15,CC(C)N(Cc1ccccc1)C(=O)COC(=O)c1ccccc1SCC(=O)N1CCCC1,15.6%
16,COc1ccc(C(CNC(=O)c2cccc(S(=O)(=O)Nc3ccc(Br)cc3)c2)N(C)C)cc1 (stereo not given),40.2% (active)
17,COc1ccc(C2c3ccc(O)cc3Oc3ncn(CCCO)c(=N)c32)cc1OC (stereo not given),0.73%
18,COc1cc(NS(=O)(=O)c2ccc(NC(=S)NC(=O)c3ccccc3)cc2)nc(OC)n1,-5.7%
19,Cc1ccc(S(=O)(=O)N2CCN(C(=O)CN3C(=O)NC(C)(c4ccc(Cl)cc4)C3=O)CC2)c(C)c1 (stereo not given),9.36%
20,COc1cccc(-c2cnc(OC(C)(C)C)nc2OC(C)(C)C)c1,47.4% (active)
21,Nc1ncnc2c1ncn2[C@@H]1O[C@H](C(=O)N[C@@H](CCc2ccccc2)C(=O)NCC(=O)N2CCOCC2)[C@@H](O)[C@H]1O,0.02%
22,Cc1ccc(NC(=O)CN(C)C(=O)c2ccc(Cl)c(S(=O)(=O)NCc3ccco3)c2)cc1,1.71%
23,CC1CCc2sc3nc(N4CCN(CCO)CC4)n4ncnc4c3c2C1 (stereo not given),13.3%

row,Structure (SMILES),activation
1,COC(=O)[C@H](CCSC)NC(=O)Nc1ccc(OC)cc1,-1.88%
2,CS(=O)(=O)N(CC(=O)N1CCc2ccccc2C1)c1ccc(Br)cc1,2.37%
3,O=S(=O)(Cc1ccc(Cl)cc1Cl)c1ccc(Cl)cc1,6.28%
4,COc1cc(S(=O)(=O)N2CCN=C2c2ccccc2)ccc1Cl,-0.47%
5,O=C(NCc1ccccc1)[C@H]1CCCN1C(=O)[C@@H]1CCCN1C(=O)c1ccc(Cl)cc1Cl,0.11%
6,CCn1nnc(NC(=O)c2cc(Cl)c(OC)c(Cl)c2)n1,5.93%
7,Cc1cc(C(F)F)n2nc(C(=O)Nc3ccc(S(=O)(=O)NC45CC6CC(CC(C6)C4)C5)cc3)nc2n1,6.82%
8,O=c1cnnc(Nc2ccccc2F)[nH]1,19.6%
9,COc1cc(NC(=O)c2cncc(-c3ccc(C#N)cc3)c2)cc(C(=O)Nc2cccc(C(F)(F)F)c2)c1,7.65% and 3.81%
10,O=C(NCc1ccc(F)cc1)C1CCC(CNc2c(N3CCOCC3)c(=O)c2=O)CC1 (stereo not given),0.31%
11,CC(=O)c1cccc(NC(=O)N2CCCC2C(=O)NCCc2ccccc2)c1 (stereo not given),4.48%
12,c1ccc2c(CCN3CCNC[C@H]3Cc3cccc4ccccc34)cccc2c1,33.5%
13,Cc1ccc(NC(=O)CN2CCc3ccccc3C2)cc1C,9.67%
14,O=C(Nc1ccc(Cl)cc1)Nc1ccc(Oc2cccnc2)nc1,35.4%
15,CN(O)C(=S)c1ccccc1,4.65%
16,Cc1nc(NC(=O)C(C)(C)C)sc1[N+](=O)[O-],1.6%
17,CC1CCC2(CC1)NC(=O)N(CC(=O)c1ccc3c(c1)OCO3)C2=O (stereo not given),1.46%
18,CSc1ccc(Oc2cccc3c2S(=O)(=O)N([C@H](C)c2ccccc2)C[C@@H](COCc2ccccc2)O3)cc1C,-0.58%
19,CCOc1ccc(Br)cc1S(=O)(=O)Nc1ccc(S(=O)(=O)Nc2cc(C)on2)cc1,-0.13%
20,Cc1ccc2c(c1)C(O)(CC(=O)c1cccnc1)C(=O)N2 (stereo not given),0.5%
21,CCOC(=O)c1c(N)c(C#N)nn1-c1ccccc1C(=O)OC,1.23%
22,NC(=O)c1ncn([C@@H]2O[C@H](C(=O)O)[C@@H](O)[C@H]2O)n1,1.97%
23,C[C@H](NC(=O)c1ccccc1)C(=O)OCC(=O)c1c[nH]c2ccccc12,70% (active)

row,Structure (SMILES),activation
1,O=C(Nc1ccncc1)Nc1ccc(F)cc1,78.9% (active)
2,O=C(/C=C/c1ccco1)NC(=S)N1CCCCC1,1.82%
3,CC(=O)C1=C(C)N(Cc2ccccc2)C(=S)NC1c1cccc(Br)c1 (stereo not given),-0.24%
4,COc1cc2c(cc1OC)CN(C(C)C(=O)Nc1cccc(S(=O)(=O)N3CCOCC3)c1)CC2 (stereo not given),0.59%
5,O=C(NCCCN1CCCCC1)c1ccc2c(c1)NC(=O)C(N1CCOCC1)S2 (stereo not given),3.95%
6,O=C(Cn1cnc2c(cnn2-c2ccc(F)cc2)c1=O)NCCc1ccccc1,-0.7%
7,Brc1ccc(COCCc2cn(Cc3ccccc3)c3ccccc23)cc1,0.28%
8,COc1cccc(NC(=O)N(C)C[C@@H]2OCc3cn(nn3)CCCC(=O)N([C@@H](C)CO)C[C@H]2C)c1,1.34%
9,Nc1cc(=O)n(Cc2ccccc2)c(=O)n1Cc1ccccc1,1.88%
10,COc1ccccc1CCNS(=O)(=O)c1cn(C)nc1C,4.37%
11,O=C(NCc1ccccc1)[C@H]1CCCN1C(=O)[C@H]1CCCN1C(=O)c1cc(F)cc(F)c1,-0.16%
12,Cc1ccc(NC(=O)CN2C(=O)NC(C)(c3ccc(Cl)cc3)C2=O)c(Br)c1 (stereo not given),42.4% (active)
13,COc1cccc(CNC(=O)[C@H]2CCCN2C(=O)[C@H]2CCCN2C(=O)c2cc(F)cc(F)c2)c1,2.08%
14,Cc1ccnc(NC(=O)C(C)N2C(=O)c3ccccc3C2=O)c1 (stereo not given),2.11%
15,O=S(=O)(c1cccs1)N1CCCc2nc(-c3ccc(Br)cc3)ccc21,1.37%
16,O=C(NCc1ccccc1)[C@H]1CCCN1C(=O)[C@H]1CCCN1C(=O)N1CCOCC1,1.52%
17,COCCNC(=O)C1CCN(C(=O)C2CC(=O)N(c3ccc(C)cc3)C2)CC1 (stereo not given),-0.76%
18,CCc1ccccc1S(=O)(=O)Cc1ccc(C(=O)NCCc2ccccc2)o1,50.3% (active)
19,CCOc1ccc(Cl)cc1-c1cc(C(=O)NCc2cccs2)[nH]n1,0.34%
20,O=C(C1CCN(c2nnc(-n3cccc3)s2)CC1)N1CCc2ccccc2C1,40.9% (active)
21,COc1ccc(-c2cn[nH]c2-c2ccc(OC)cc2)cc1,5.38%
